Source: ChEMBL document CHEMBL2069218, “Water-soluble pyrazolo[4,3-e][1,2,4]triazolo[1,5-c]pyrimidines as human A₃ adenosine receptor antagonists” (J Med Chem, 2012)

How the values were obtained:
Adenosine receptor A2a = Adenosine receptor A2a (Homo sapiens, UniProt P29274); assay: Displacement of [3H]ZM241385 from human adenosine A2A receptor expressed in CHO cells after 60 mins by scintillation counter; assay type: cell-based
Summary of the method: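 Membranes from CHO cells expressing human A2A (50 μg protein), in 50 mM Tris-HCl, 10 mM MgCl2, pH 7.4, adenosine deaminase pretreated. [³H]ZM241385 2 nM, 6–8 concentrations, 60 min at 4 °C. Nonspecific binding with 1 μM ZM241385. Filtration, scintillation counting. Ki by Cheng–Prusoff. 3–4 experiments in duplicate.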

Adenosine receptor A3 [1] = biological target: T1, Adenosine receptor A3 (Homo sapiens, UniProt P0DMS8); assay: Antagonist activity at human adenosine A3 receptor expressed in CHO cells assessed as forskolin/C1-IB-MECA-induced inhibition of cAMP production; assay type: functional, cell-based
T1 sequence (P0DMS8 whole entry): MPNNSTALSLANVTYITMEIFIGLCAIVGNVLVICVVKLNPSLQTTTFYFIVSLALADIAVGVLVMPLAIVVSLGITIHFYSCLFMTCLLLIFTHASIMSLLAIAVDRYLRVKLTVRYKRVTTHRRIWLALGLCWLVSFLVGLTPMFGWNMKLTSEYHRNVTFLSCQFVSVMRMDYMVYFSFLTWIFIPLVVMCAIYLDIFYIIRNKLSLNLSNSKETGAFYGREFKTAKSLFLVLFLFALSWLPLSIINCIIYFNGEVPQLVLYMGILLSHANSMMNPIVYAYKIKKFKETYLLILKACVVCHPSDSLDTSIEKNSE
Summary of the method: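 Intact CHO cells (1 × 10⁶/assay) expressing human A3, in buffer pH 7.4 with 2 IU/mL adenosine deaminase and Ro 20-1724. Preincubated 10 min at 37 °C. Forskolin 1 μM with Cl-IB-MECA 100 nM. Stopped with cold 6% TCA, cAMP measured by [³H]cAMP competition protein binding. IC50 by sigmoid nonlinear regression.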

Adenosine receptor A2b = biological target: T2, Adenosine receptor A2b (Homo sapiens, UniProt P29275); assay: Antagonist activity at human adenosine A2B receptor expressed in CHO cells assessed as inhibition of NECA-induced cAMP production; assay type: functional, cell-based
T2 sequence (P29275 whole entry): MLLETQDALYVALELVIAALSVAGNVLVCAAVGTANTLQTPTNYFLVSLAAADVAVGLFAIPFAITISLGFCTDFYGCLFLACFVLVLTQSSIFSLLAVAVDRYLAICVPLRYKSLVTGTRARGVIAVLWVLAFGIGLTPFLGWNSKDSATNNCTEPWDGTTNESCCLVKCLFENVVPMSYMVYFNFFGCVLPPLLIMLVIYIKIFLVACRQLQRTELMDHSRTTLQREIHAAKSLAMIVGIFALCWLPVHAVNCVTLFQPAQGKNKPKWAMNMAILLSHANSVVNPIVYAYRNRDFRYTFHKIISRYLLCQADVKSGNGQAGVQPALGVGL
Summary of the method: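 Intact CHO cells (1 × 10⁶/assay) expressing human A2B, in buffer pH 7.4 with 2 IU/mL adenosine deaminase and Ro 20-1724. Preincubated 10 min at 37 °C. NECA 100 nM stimulus. Stopped with cold 6% TCA, ether-extracted, cAMP measured by competition protein binding with [³H]cAMP. IC50 from sigmoid nonlinear regression.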

Adenosine receptor A3 [2] = biological target: T1, Adenosine receptor A3; assay: Displacement of [3H]MRE-3008-F20 from human adenosine A3 receptor expressed in CHO cells after 120 mins by scintillation counter; assay type: cell-based
Adenosine receptor A1 = biological target: T3, Adenosine receptor A1 (Homo sapiens, UniProt P30542); assay: Displacement of [3H]DPCPX from human adenosine A1 receptor expressed in CHO cells after 120 mins by scintillation counter; assay type: cell-based
T3 sequence (P30542 whole entry): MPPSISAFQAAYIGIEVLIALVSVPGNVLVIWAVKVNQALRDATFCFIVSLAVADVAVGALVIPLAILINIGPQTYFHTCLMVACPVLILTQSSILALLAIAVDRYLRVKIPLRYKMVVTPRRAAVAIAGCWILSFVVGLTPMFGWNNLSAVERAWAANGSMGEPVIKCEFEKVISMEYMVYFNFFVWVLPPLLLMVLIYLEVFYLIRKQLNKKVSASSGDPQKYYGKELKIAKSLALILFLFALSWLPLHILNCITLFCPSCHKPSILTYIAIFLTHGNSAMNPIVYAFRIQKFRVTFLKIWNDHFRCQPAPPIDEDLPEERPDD
Summary of the method: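 Membranes from CHO cells expressing human A1 (50 μg protein), in 50 mM Tris-HCl pH 7.4, pretreated with adenosine deaminase 2 IU/mL. [³H]DPCPX 1 nM, 6–8 test concentrations, 120 min at 25 °C. Nonspecific binding with 1 μM DPCPX. GF/B filtration. Ki by Cheng–Prusoff.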

Adenosine receptor A2a, sequence (P29274 whole entry): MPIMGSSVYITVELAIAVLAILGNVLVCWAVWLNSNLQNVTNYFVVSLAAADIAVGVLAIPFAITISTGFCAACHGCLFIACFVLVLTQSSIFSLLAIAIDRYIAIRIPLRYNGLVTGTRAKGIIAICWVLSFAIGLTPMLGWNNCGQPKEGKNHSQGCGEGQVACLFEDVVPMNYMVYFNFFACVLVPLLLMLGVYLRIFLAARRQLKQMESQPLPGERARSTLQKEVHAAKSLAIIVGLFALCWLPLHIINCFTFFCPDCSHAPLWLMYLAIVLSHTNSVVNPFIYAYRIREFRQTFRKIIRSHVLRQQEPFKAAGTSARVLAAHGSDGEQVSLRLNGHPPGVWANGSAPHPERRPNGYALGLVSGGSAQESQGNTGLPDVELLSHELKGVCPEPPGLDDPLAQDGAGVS

Row | Compound | Ki (Adenosine receptor A2a) [nM] | IC50 (Adenosine receptor A3 [1]) [nM] | IC50 (Adenosine receptor A2b) [nM] | Ki (Adenosine receptor A3 [2]) [nM] | Ki (Adenosine receptor A1) [nM]
1 | Cn1cc2c(nc(NC(=O)NC3CCN(Cc4ccncc4)CC3)n3nc(-c4ccco4)nc23)n1 | > 5000 | 166 | > 5000 | 39 | 1190
2 | Cn1cc2c(nc(NC(=O)NC3CCN(C(=O)NCc4ccc(Cl)cc4)CC3)n3nc(-c4ccco4)nc23)n1 | 1140 | 90 | 505 | 25 | 614
3 | Cn1cc2c(nc(NC(=O)NC3CCN(C(=O)Nc4ccncc4)CC3)n3nc(-c4ccco4)nc23)n1 | 1860 | 82 | 3240 | 21 | 1300
4 | CCCN1CCC(NC(=O)Nc2nc3nn(C)cc3c3nc(-c4ccco4)nn23)CC1 | 1190 | 301 | > 5000 | 71 | 2790
5 | Cn1cc2c(nc(NC(=O)NC3CCN(C(=O)NC4CCCCC4)CC3)n3nc(-c4ccco4)nc23)n1 | > 5000 | 44 | > 5000 | 13.7 | 761
6 | Cn1cc2c(nc(NC(=O)NC3CCN(C(=O)NCc4ccccc4)CC3)n3nc(-c4ccco4)nc23)n1 | > 5000 | 29 | 1110 | 8.1 | 525
7 | CCNC(=O)N1CCC(NC(=O)Nc2nc3nn(C)cc3c3nc(-c4ccco4)nn23)CC1 | > 5000 | 116 | > 5000 | 30 | 1500
8 | C#CCN1CCC(NC(=O)Nc2nc3nn(C)cc3c3nc(-c4ccco4)nn23)CC1 | 789 | 105 | > 5000 | 25 | 802
9 | CC(C)NC(=O)N1CCC(NC(=O)Nc2nc3nn(C)cc3c3nc(-c4ccco4)nn23)CC1 | > 5000 | 34 | > 5000 | 9.8 | 1320
10 | Cc1ccc(CNC(=O)N2CCC(NC(=O)Nc3nc4nn(C)cc4c4nc(-c5ccco5)nn34)CC2)cc1 | 2810 | 12 | 2120 | 3.9 | 396
11 | Cn1cc2c(nc(NC(=O)NC3CCN(C(=O)NCCc4ccccc4)CC3)n3nc(-c4ccco4)nc23)n1 | 1840 | 23 | 1760 | 6.8 | 182
12 | Cn1cc2c(nc(NC(=O)NC3CCN(Cc4ccccc4)CC3)n3nc(-c4ccco4)nc23)n1 | 526 | 121 | 2060 | 30 | 703
13 | Cn1cc2c(nc(NC(=O)NC3CCN(C(=O)NC4CCCCCC4)CC3)n3nc(-c4ccco4)nc23)n1 | > 5000 | 26 | > 5000 | 7.7 | 805
14 | Cn1cc2c(nc(NC(=O)NC3CCN(Cc4ccc(F)cc4)CC3)n3nc(-c4ccco4)nc23)n1 | > 5000 | 82 | > 5000 | 24 | 1050
15 | Cn1cc2c(nc(NC(=O)NC3CCN(Cc4ccc(Cl)cc4)CC3)n3nc(-c4ccco4)nc23)n1 | > 5000 | 91 | > 5000 | 26 | 724
16 | C=CCN1CCC(NC(=O)Nc2nc3nn(C)cc3c3nc(-c4ccco4)nn23)CC1 | 1420 | 212 | > 5000 | 51 | 3360
17 | Cn1cc2c(nc(NC(=O)NC3CCN(C(=O)NCc4ccc(F)cc4)CC3)n3nc(-c4ccco4)nc23)n1 | 3260 | 15 | 1040 | 4.9 | 408
18 | CCOC(=O)CN1CCC(NC(=O)Nc2nc3nn(C)cc3c3nc(-c4ccco4)nn23)CC1 | 1080 | 41 | > 5000 | 12.2 | 348
19 | CN1CCC(NC(=O)Nc2nc3nn(C)cc3c3nc(-c4ccco4)nn23)CC1 | > 5000 | 910 | > 5000 | 253 | > 5000
20 | COc1ccc(CNC(=O)N2CCC(NC(=O)Nc3nc4nn(C)cc4c4nc(-c5ccco5)nn34)CC2)cc1 | > 5000 | 34 | 3240 | 10.4 | 635
21 | Cn1cc2c(nc(NC(=O)NC3CCN(C(=O)NC4CCCC4)CC3)n3nc(-c4ccco4)nc23)n1 | > 5000 | 30 | > 5000 | 9.3 | 744
22 | CN1CCN(C(=O)N2CCC(NC(=O)Nc3nc4nn(C)cc4c4nc(-c5ccco5)nn34)CC2)CC1 | 1280 | 120 | 2140 | 31 | 1120
23 | Cn1cc2c(nc(NC(=O)NC3CCN(Cc4cccnc4)CC3)n3nc(-c4ccco4)nc23)n1 | > 5000 | 180 | > 5000 | 44 | 1330
24 | Cn1cc2c(nc(NC(=O)NC3CCNCC3)n3nc(-c4ccco4)nc23)n1 | > 5000 | 262 | 2430 | 65 | > 5000
25 | Cn1cc2c(nc(NC(=O)NC3CCN(Cc4ccc([N+](=O)[O-])cc4)CC3)n3nc(-c4ccco4)nc23)n1 | > 5000 | 42 | > 5000 | 12.4 | 371
